According to ChEMBL document CHEMBL1142281, “New 1,2,3,4-tetrahydroisoquinoline derivatives as modulators of proteolytic cleavage of amyloid precursor proteins” (Bioorg Med Chem, 2008):
The source made the active and inactive calls. The rule behind the calls is not given here.

Key:
[1] = Inhibition of monoamino oxidase B from F344/N rat brain cortex
[2] = Lipophilicity, log P of the compound; type: physicochemical; conditions: octanol/water
[3] = molecular target: Mitogen-activated protein kinase; ERK1/ERK2 (Homo sapiens) (UniProt P27361+P28482); assay: Activation of ERK1/2 in T20 cells at 10 uM relative to nontreated cells; type: cell-based
Summary of the method: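 T20 cells plated at 5 × 10⁵/well, grown 18 h at 37 °C, then 18 h with tetracycline 1 µg/ml. Medium switched to DMEM with 0.5% FBS and compounds added at 10 µM. Lysis in Tris-HCl pH 8.0 buffer with Triton X-100 and inhibitors; 50 lg protein run on 12% SDS-PAGE and immunoblotted for phospho-ERK1/2 and total ERK1/2. Read-out p-ERK/ERK % of untreated; three experiments.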

T20 = assay: Inhibition of gamma secretase in T20 cells assessed as amyloid precursor protein cleavage at 10 uM after 24 hrs by luciferase reporter gene assay; type: cell-based; set-up: scale not given: the % may be the effect or the level left
Summary of the method: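 T20 cells (stable C99-luciferase reporter line, kept in hygromycin/blasticidin/zeocin medium) plated 2 × 10⁴/well and held 24 h at 37 °C. Compounds added at 10 µM final with tetracycline 1 µg/ml for 24 h at 37 °C. Luminescence read with Steady-Glo reagent as fold luciferase activation versus DMSO; triplicates.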

[4] = Increase in sAPP alpha secretion in gamma-30 cells; type: functional, cell-based
Summary of the method: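 Conditioned media from c-30 cells (full-length APP with human PS1, Aph-1a2, Pen-2), normalised to lysate protein content. Immunoprecipitated with rabbit polyclonal anti-Ab1–17, separated by SDS–PAGE and Western blotted with mouse monoclonal 6E10 to detect sAPPa.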

Chain of Mitogen-activated protein kinase; ERK1/ERK2 (Homo sapiens) (P27361 whole entry, looked up): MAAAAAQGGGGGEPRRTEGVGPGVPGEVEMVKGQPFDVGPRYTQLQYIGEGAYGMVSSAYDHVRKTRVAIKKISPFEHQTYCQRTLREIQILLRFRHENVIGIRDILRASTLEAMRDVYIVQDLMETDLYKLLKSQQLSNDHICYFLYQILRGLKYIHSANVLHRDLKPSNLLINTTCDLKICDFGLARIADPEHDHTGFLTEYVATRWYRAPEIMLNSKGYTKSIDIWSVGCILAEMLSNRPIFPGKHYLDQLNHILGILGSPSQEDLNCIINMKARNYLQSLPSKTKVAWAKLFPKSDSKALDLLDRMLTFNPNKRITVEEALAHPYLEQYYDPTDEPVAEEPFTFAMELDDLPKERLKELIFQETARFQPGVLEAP
Chain of Mitogen-activated protein kinase; ERK1/ERK2 (Homo sapiens) (P28482 whole entry, looked up): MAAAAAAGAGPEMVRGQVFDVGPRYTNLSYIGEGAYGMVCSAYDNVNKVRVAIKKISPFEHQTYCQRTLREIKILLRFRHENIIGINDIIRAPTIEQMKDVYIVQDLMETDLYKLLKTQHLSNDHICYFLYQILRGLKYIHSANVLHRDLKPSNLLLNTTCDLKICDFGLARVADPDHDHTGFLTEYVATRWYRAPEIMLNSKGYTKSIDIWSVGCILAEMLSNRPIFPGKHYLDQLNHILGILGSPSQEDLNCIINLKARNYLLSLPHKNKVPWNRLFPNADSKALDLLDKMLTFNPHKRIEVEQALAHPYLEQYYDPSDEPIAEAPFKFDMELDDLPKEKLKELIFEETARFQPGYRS

Compound | IC50 [1] | logP [2] | Activity [3] | Activity (T20) | Activity [4]
C#CCN1CCc2ccc(OC(=O)N3CCCC3)cc2C1 | 13.9 µM | 2.23 |  |  | 
O=C(Oc1ccc2c(c1)CN(CC1CC1)CC2)N1CCOCC1 | 18.5 µM | 2.29 | 138% | 35% | Active
C#CCN1CCc2ccc(OC(=O)N3CCCCC3)cc2C1 | 15.7 µM | 2.63 |  |  | 
CCN(C)C(=O)Oc1ccc2c(c1)CN(CC1CC1)CC2 | 12.8 µM | 2.69 | 131% | 35% | Active
C#CCN[C@@H]1CCc2ccccc21 [RASAGILINE] | 2.1 µM | 2.29 | 131% |  | 
O=C(Oc1ccc2c(c1)CN(CC1CC1)CC2)N1CCCCC1 | 11.6 µM | 3.09 | 155% | 35% | Active
O=C(Oc1ccc2c(c1)CN(CC1CC1)CC2)N1CCCC1 | 14.9 µM | 2.67 |  |  | 
C#CCN1CCc2ccc(OC(=O)N3CCOCC3)cc2C1 | 18.7 µM | 1.57 |  |  | 
C#CCN1CCc2ccc(OC(=O)N(C)CC)cc2C1 | 21.5 µM | 2.25 |  |  | 
